Molecular target: T1, Platelet-activating factor acetylhydrolase (Homo sapiens) (UniProt Q13093)
T1 sequence (whole entry): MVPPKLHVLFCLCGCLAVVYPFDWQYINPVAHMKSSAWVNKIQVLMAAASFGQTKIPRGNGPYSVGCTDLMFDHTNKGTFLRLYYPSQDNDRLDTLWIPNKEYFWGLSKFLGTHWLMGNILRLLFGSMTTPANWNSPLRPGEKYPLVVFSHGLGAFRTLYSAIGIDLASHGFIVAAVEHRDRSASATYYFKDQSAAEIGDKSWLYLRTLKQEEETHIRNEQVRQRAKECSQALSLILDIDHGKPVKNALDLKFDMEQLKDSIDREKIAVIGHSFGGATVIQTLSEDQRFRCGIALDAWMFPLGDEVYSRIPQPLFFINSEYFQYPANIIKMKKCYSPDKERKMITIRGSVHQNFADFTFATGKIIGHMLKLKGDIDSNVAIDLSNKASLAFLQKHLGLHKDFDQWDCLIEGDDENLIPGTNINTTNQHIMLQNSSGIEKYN
Test: Inhibition of Lipoprotein associated phospholipase A2 in human plasma at 100 nM
Type: cell-free
Procedure, shortened: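 Whole plasma (human, or WHHL rabbit) mixed with compound in DMSO at a single concentration and preincubated 10 min at 37 °C before enzyme assay. Reaction ran 60 s in human plasma and 15 s in rabbit plasma, then stopped with CHCl3/MeOH (2:1). Released [3H]acetate was read by scintillation counting of the aqueous layer after chloroform extraction.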

Q: With `O=c1nc(SCc2ccc(F)cc2)n(Cc2ccco2)cc1Cc1cncnc1` as the molecule, how does the inhibition read?
A: 26%

Q: How did the inhibition turn out when `O=c1nc(SCc2ccc(F)cc2)n(CCc2ccccc2)cc1Cc1cncnc1` was run?
A: 27%

Q: Which inhibition does the source give for `Cn1cc(Cc2cncnc2)c(=O)nc1SCc1ccc(F)cc1` here?
A: 28%

Molecular target: T2, Platelet-activating factor acetylhydrolase (Homo sapiens, UniProt Q13093)
T2 sequence (Q13093 whole entry): T1 sequence (whole entry)
Test: Inhibition of isolated human lipoprotein associated phospholipase A2

Q: `CCCCCCCCCCCn1cc(Cc2cncnc2)c(=O)nc1SCc1ccc(F)cc1` was tested. Which IC50 did it give?
A: 19 nM

Q: How did the IC50 turn out when `O=c1nc(SCc2ccccc2)n(CCCc2ccccc2)cc1Cc1cncnc1` was run?
A: 300 nM

Q: How did the IC50 turn out when `CCCCCCCNC(=O)NCCn1cc(Cc2cncnc2)c(=O)nc1SCc1ccc(F)cc1` was run?
A: 70 nM

Q: With `O=c1nc(SCc2ccccc2)n(Cc2cccs2)cc1Cc1cncnc1` as the molecule, how does the IC50 read?
A: 210 nM

Q: With `CCCCCCCCNC(=O)Cn1cc(Cc2cncnc2)c(=O)nc1SCc1ccc(F)cc1` as the molecule, how does the IC50 read?
A: 7 nM

Q: With `O=c1nc(SCc2ccccc2)n(CCc2ccccc2)cc1Cc1cncnc1` as the molecule, how does the IC50 read?
A: 210 nM

Q: How did the IC50 turn out when `O=c1nc(SCc2ccccc2)n(Cc2ccccc2)cc1Cc1cncnc1` was run?
A: 450 nM

Q: With `O=c1nc(SCc2ccc(F)cc2)n(CCc2cccs2)cc1Cc1cncnc1` as the molecule, how does the IC50 read?
A: 250 nM

Q: How did the IC50 turn out when `O=c1nc(SCc2ccc(F)c(F)c2)n(CCc2ccccc2)cc1Cc1cncnc1` was run?
A: 110 nM

Q: How did the IC50 turn out when `O=c1nc(SCc2ccc(F)cc2)n(Cc2ccco2)cc1Cc1cncnc1` was run?
A: 300 nM

Q: How did the IC50 turn out when `O=c1nc(SCc2ccc(Cl)cc2)n(Cc2ccco2)cc1Cc1cncnc1` was run?
A: 1400 nM

Q: How did the IC50 turn out when `CCCCCCCCCCCCCCCCCCNC(=O)CCCn1cc(Cc2cncnc2)c(=O)nc1SCc1ccc(F)cc1` was run?
A: 4 nM

Q: How did the IC50 turn out when `O=C(CCCCCCCSc1nc(=O)c(Cc2cncnc2)cn1CCCc1ccccc1)c1ccc(Cl)cc1` was run?
A: 90 nM

Q: For `CCCCCCCC(=O)NCCn1cc(Cc2cncnc2)c(=O)nc1SCc1ccc(F)cc1`, which IC50 is on record?
A: 140 nM

Q: How did the IC50 turn out when `CCCCCCCN(C)C(=O)CCCn1cc(Cc2cncnc2)c(=O)nc1SCc1ccc(F)cc1` was run?
A: 3 nM

Q: How did the IC50 turn out when `Cn1cc(Cc2cncnc2)c(=O)nc1SCCCCCCCC(=O)c1ccc(Cl)cc1` was run?
A: 19 nM

Q: Which IC50 does the source give for `CCCCCCCCC=CCCCCCCCCNC(=O)CCCn1cc(Cc2cncnc2)c(=O)nc1SCc1ccc(F)cc1` here?
A: 0.4 nM

Q: With `O=c1nc(SCc2ccccc2)n(CCc2cccs2)cc1Cc1cncnc1` as the molecule, how does the IC50 read?
A: 350 nM

Q: For `COCCn1cc(Cc2cncnc2)c(=O)nc1SCc1ccccc1`, which IC50 is on record?
A: 1200 nM

Q: `CCCCNC(=O)CCCCCn1cc(Cc2cncnc2)c(=O)nc1SCc1ccc(F)cc1` was tested. Which IC50 did it give?
A: 260 nM

Q: With `O=c1nc(SCc2ccccc2F)n(Cc2ccco2)cc1Cc1cncnc1` as the molecule, how does the IC50 read?
A: 450 nM

Q: Which IC50 does the source give for `CCCCCCCCN(C)C(=O)Cn1cc(Cc2cncnc2)c(=O)nc1SCc1ccc(F)cc1` here?
A: 15 nM

Q: For `CCn1cc(Cc2cncnc2)c(=O)nc1SCCCCCCCC(=O)c1ccc(Cl)cc1`, which IC50 is on record?
A: 39 nM

Q: `O=c1nc(SCc2cccc(Cl)c2)n(Cc2ccco2)cc1Cc1cncnc1` was tested. Which IC50 did it give?
A: 960 nM

Q: Which IC50 does the source give for `CCCCCCCNC(=O)Cn1cc(Cc2cncnc2)c(=O)nc1SCc1ccc(F)cc1` here?
A: 19 nM

Q: How did the IC50 turn out when `O=c1nc(SCc2ccc(F)cc2)n(CCCCCCCCCc2ccccc2)cc1Cc1cncnc1` was run?
A: 25 nM

Q: How did the IC50 turn out when `O=C(CCCCCCCSc1nc(=O)c(Cc2cncnc2)cn1CCc1ccccc1)c1ccc(Cl)cc1` was run?
A: 34 nM

Q: For `COCCn1cc(Cc2cncnc2)c(=O)nc1SCCCCCCCC(=O)c1ccc(Cl)cc1`, which IC50 is on record?
A: 110 nM

Q: How did the IC50 turn out when `Cn1cc(Cc2cncnc2)c(=O)nc1SCc1ccccc1` was run?
A: 660 nM

Q: For `O=c1nc(SCc2ccc(F)c(F)c2)n(Cc2ccco2)cc1Cc1cncnc1`, which IC50 is on record?
A: 235 nM

Q: How did the IC50 turn out when `O=c1nc(SCc2ccc(F)cc2)n(CCc2ccccc2)cc1Cc1cncnc1` was run?
A: 200 nM

Q: With `O=C(Cn1cc(Cc2cncnc2)c(=O)nc1SCc1ccc(F)cc1)NCCCCCCc1ccc(F)cc1` as the molecule, how does the IC50 read?
A: 2 nM

Q: For `CCCCCCCCC=CCCCCCCCCNC(=O)Cn1cc(Cc2cncnc2)c(=O)nc1SCc1ccc(F)cc1`, which IC50 is on record?
A: 1 nM

Q: With `O=C(CCCCCCCSc1nc(=O)c(Cc2cncnc2)cn1Cc1ccco1)c1ccc(Cl)cc1` as the molecule, how does the IC50 read?
A: 16 nM

Q: `Cn1cc(Cc2cncnc2)c(=O)nc1SCc1ccc(F)cc1` was tested. Which IC50 did it give?
A: 285 nM

Q: With `CCCCCCCCCCNC(=O)CCCn1cc(Cc2cncnc2)c(=O)nc1SCc1ccc(F)cc1` as the molecule, how does the IC50 read?
A: 0.1 nM

Q: For `CCCCCCCC/C=C/CCCCCCCCNC(=O)Cn1cc(Cc2cncnc2)c(=O)nc1SCc1ccc(F)cc1`, which IC50 is on record?
A: 2 nM

Q: `O=C(CCCCCCCSc1nc(=O)c(Cc2cncnc2)cn1Cc1ccccc1)c1ccc(Cl)cc1` was tested. Which IC50 did it give?
A: 36 nM

Q: Which IC50 does the source give for `O=c1nc(SCc2cccc(F)c2)n(Cc2ccco2)cc1Cc1cncnc1` here?
A: 250 nM

Q: For `CCCCCCCC/C=C/CCCCCCCCNC(=O)CCCn1cc(Cc2cncnc2)c(=O)nc1SCc1ccc(F)cc1`, which IC50 is on record?
A: 0.7 nM

Q: How did the IC50 turn out when `CCCCCCc1ccc(CCn2cc(Cc3cncnc3)c(=O)nc2SCc2ccc(F)cc2)cc1` was run?
A: 12 nM

Q: For `O=C(CCCCCCCSc1nc(=O)c(Cc2cncnc2)cn1Cc1cccs1)c1ccc(Cl)cc1`, which IC50 is on record?
A: 11 nM
